The values below come from paper PMC5071122 (The Pediatric infectious disease journal, 2016).

The conditions of data set [1]: via hepatic transporter proteins; cited from earlier work.
For a further data set, the system named is Candida spp. To be noted: ref 6-8; cited from earlier work.
The conditions of data set [2]: infants and children receiving micafungin; cited from earlier work.
For data set [3] the following is noted: cited from earlier work.
The conditions of data set [4]: cited from earlier work. This is another data set of the same source.
The conditions of data set [5]: neonatal trial of 15 mg/kg/day; standard deviation 99; cited from earlier work.
A short description of data set [6]: Observed micafungin exposure. It is filed as in vivo, infants. To be noted: 4 mg/kg IV every 24h. A digest of the protocol:
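Infants on ECMO, prophylactic arm, given IV test compound 4 mg/kg every 24h for up to 8 days. EDTA arterial plasma sampled around dose 4, from pre-infusion to 22-24h post-infusion, and assayed by HPLC-fluorescence (LLOQ 0.05 mg/L). AUC0-24 was computed from observed data by the linear-up log-down trapezoidal method and compared with the therapeutic target of 75-139 mg*h/L.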

For data set [7] the following is noted: phase III efficacy trial, used as target efficacy exposure; cited from earlier work.
The nature of data set [8]: Open-label PK trial of IV micafungin in infants on ECMO. To be noted: human, in vivo.
For data set [9] the following is noted: cited from earlier work. This is another data set of the same source.
Data set [10] is described as follows: Safety: adverse events in infants on ECMO receiving micafungin. It is filed as in vivo.
For data set [11] the following is noted: ref 33; cited from earlier work.

Read-outs that look alike come from different tables or passages of the source. Starred links: 1 amine or outer side, 2 acyl side, 3 side chain; linkers in the order of their positions; H or OH if unused. Positions of bridges follow the written chain, without caps; N, C: chain ends. Non-standard residues stand in square brackets, D forms with d. Residues, ends and D or L forms follow the SMILES beside them. *: point of attachment. hTyr(3S-OH,4S-OH,3'-OSO3H) = N[C@H](C(=O)O)[C@H](O)[C@@H](O)c1ccc(O)c(OS(=O)(=O)O)c1; Orn(4R-OH,5R-OH) = O=C([C@H](C[C@@H](O)[C@@H](O)N[*:3])N[*:1])[*:2]; Pro(3S-OH,4S-Me) = C[C@H]1CN[C@H](C(=O)O)[C@H]1O; X1 = CCCCCOc1ccc(-c2cc(-c3ccc(C(=O)*)cc3)no2)cc1; Gln(3R-OH) = NC(=O)C[C@@H](O)[C@H](N)C(=O)O; Hyp = O=C(O)[C@@H]1C[C@@H](O)CN1

Consider `CCCCCOc1ccc(-c2cc(-c3ccc(C(=O)N[C@H]4C[C@@H](O)[C@@H](O)NC(=O)[C@@H]5[C@@H](O)[C@@H](C)CN5C(=O)[C@H]([C@H](O)CC(N)=O)NC(=O)[C@H]([C@H](O)[C@@H](O)c5ccc(O)c(OS(=O)(=O)O)c5)NC(=O)[C@@H]5C[C@@H](O)CN5C(=O)[C@H]([C@@H](C)O)NC4=O)cc3)no2)cc1` [micafungin] (X1-[Orn(4R-OH,5R-OH)]T[Hyp][hTyr(3S-OH,4S-OH,3'-OSO3H)][Gln(3R-OH)][Pro(3S-OH,4S-Me)]; lactam 1-C), for which the “Excreted primarily unchanged into bile and feces” value in [1] is listed as 71%. In the data set with Candida spp, the “Activity against a broad spectrum of Candida spp” value is “fungicidal” and the Biofilm penetration entry was “can penetrate biofilms”. In addition, in data set [2], the “Hypokalemia, proportion of infants and children” value is 2%; the “Liver toxicity, proportion of infants and children” value is 3%. For the same compound, the “Time reconstituted micafungin is stable” value in [3] (reconstituted, room temperature, exposed to light) is reported as “up to 24 hours”. For the same compound, the Light sensitivity entry in data set [3] (ref 16) is listed as “light-sensitive”. Also, the Protein bound in data set [4] (ref 14) is listed as > 99%. The Protein bound in data set [4] (ref 33) is given as > 99%. Moreover, in data set [5], the “Mean (standard deviation) exposure deemed safe” value was 438 µg·h/mL. Besides, in data set [6] (after dose 1 and 4, Two/4 infants), the “Infants with a hemofilter achieving AUC0-24 within or above the therapeutic target range” value was found to be 50%. Further, in data set [6] (prophylactic arm, 3/5 infants sampled around dose 4), the “Infants within the therapeutic range after dose 4” value is listed as 60%. The “Infants achieving the therapeutic exposure target (75-139 mg*h/L) after a single dose” value in [6] (prophylactic arm, 5/11 infants) is reported as 45%. In addition, the “AUC0-24 range, exposure of adult participants who cleared their fungal infection” value in [7] is 75 to 139 µg·h/mL. In data set [8], this compound had a Vd of 0.64 L/kg and a clearance of 0.683 mL/min/kg. Moreover, in [9] (ref 15, 25), the “V reported in infants not on ECMO” value is 0.34 to 0.54 L/kg. The “CL, previously reported values for infants not supported by ECMO” value in data set [9] (ref 19, 24-26) is 0.333 to 0.65 mL/min/kg. Moreover, the “Deaths considered related to micafungin” value in data set [10] (12 infants on ECMO, study period) is “None”. Further, the Tolerability result in data set [10] (cohort of infants supported by ECMO) is “well tolerated”. Also, in data set [11], the logP is listed as −1.5.
